Assay results from different studies.
Compare with care: the assays were run in different laboratories.

| SMILES | sample | concentration | time | pH | Papp [×10⁻⁶ cm/s] |
| --- | --- | --- | --- | --- | --- |
| Cc1nc([C@@](C)(CC2CC2)NC(=O)c2cc(OCC(F)(F)F)c(C3CC3)cn2)no1 | PAMPA | – | – | – | 2.44 |
| O=C(Nc1ccc2c(c1)B(O)OC2)c1cccc(OCc2ccccc2)c1 | PAMPA | 200 µM | 5 h | pH 7.4 | 0.14 |
| COCCOCCOCCOCCOc1c(OC)cc2cc(C(=O)N3C[C@@H](CCl)c4c3cc(O)c3[nH]c(C(=O)OC)cc43)[nH]c2c1OC | PAMPA | 1 µM | 5 h | pH 7.4 | 10 |
| CC[C@@H](C)[C@@H]1NC(=O)[C@@H](Cc2ccc(Cl)cc2)NC(=O)CN(C)C(=O)[C@H]([C@H](C)CC)NC(=O)[C@@H](Cc2ccc(Cl)cc2)NC(=O)CN(C)C1=O | PAMPA | – | – | – | 33 |
| COc1ccc(C[C@@H]2NC(=O)[C@@H](CC(C)C)NC(=O)CNC(=O)[C@H](CC(C)C)NC(=O)[C@@H](CC(C)C)NC(=O)[C@H]3CCCN3C2=O)cc1 | PAMPA | 10 µM | 7 h | – | 9.1 |
| NC(=O)[C@@H]1CC(F)(F)CN1C(=O)c1ccc(N2CC(F)(F)C2)c(OCC2CC2)n1 | PAMPA | – | – | – | 5.23 |
| CN1CCN(C(c2ccc(Cl)cc2)c2ccc(Cl)cc2)CC1 | PAMPA | – | – | – | 1020 |
| O=C(Nc1ccc2c(c1)B(O)OC2)c1ccc(OCc2ccc(Cl)cc2)cc1 | PAMPA | 200 µM | 5 h | pH 7.4 | 4.4 |
| O=c1cc(-c2ccc(O)cc2)oc2cc(O)cc(O)c12 | PAMPA-BBB | 1 µM | 18 h | – | 13.9 |
| CC[C@H](C)[C@@H]1NC(=O)[C@H](CC(C)C)NC(=O)[C@@H](CC(C)C)NC(=O)[C@H]2CCCN2C(=O)[C@H](Cc2ccc(OC)cc2)NC(=O)[C@@H](CC(C)C)NC1=O | PAMPA | 10 µM | 7 h | – | 11.9 |
| CC(C)[C@H]1C(=O)N[C@@H](CCCN=C(N)N)C(=O)NCC(=O)N[C@@H](CC(=O)O)C(=O)N[C@H](Cc2ccccc2)C(=O)N1C | Caco-2 | – | – | – | ~0.1 |
| Cn1c(=O)c2c(ncn2C)n(C)c1=O | PAMPA | 200 µM | 5 h | pH 7.4 | 11.7 |
| CC(NC(C)(C)C)C(=O)c1cccc(Cl)c1 (stereo not drawn) | PAMPA-BBB | 1 µM | 18 h | – | 16 |
| O=S(=O)(Nc1ccc2c(c1)B(O)OC2)c1ccc(Cl)cc1 | PAMPA | 200 µM | 5 h | pH 7.4 | 1.7 |
| COCCOCCOc1c(OC)cc2cc(C(=O)N3C[C@@H](CCl)c4c3cc(O)c3[nH]c(C(=O)OC)cc43)[nH]c2c1OC | PAMPA | 1 µM | 5 h | pH 7.4 | 3.6 |
